# This is one part of a sample in which hits are shown more often than they occur.
# S1P3 antag: antagonists of human S1P3 receptor; Q99500; CHO S1P3 NFAT-BLA reporter, FRET fluorescence, antagonist mode; inhibition, % at 4.98 µM; 0.27% of 170,000 active; AID 485;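 active means inhibition above the plate cutoff, the mean inhibition of test wells on that plate plus 3 SD, cut at about 28% in these data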;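 further: cells challenged with S1P at its EC80 of 0.8 µM; blue over green emission ratio from cleaved BLA substrate after 4 h stimulation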
# Lmaj promast: Leishmania major promastigote growth inhibition; inhibition, % at 10 µM; 9% of 200,000 active; Leishmania major promastigotes, resazurin fluorescence viability; AID 1063; in the data active means inhibition above about 50%;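 further: promastigotes grown with compound for 44 hours at 28 °C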
# S1P4 antag: human S1P4 receptor antagonism. O95977. S1P4-expressing cells, antagonist mode, reporter read-out. inhibition, % at 4.98 µM. 0.26% of 220,000 active; in the data active means inhibition above about 29%
# S1P4 ag: human S1P4 receptor agonism. O95977. activation, % at 4.98 µM. S1P4-expressing cell line, agonist reporter assay. 0.35% of 220,000 active; in the data active means activation above about 11%
# Mdm2 ligase inh: inhibitors of human Mdm2 E3 ubiquitin ligase. Q00987. cell-based MDM2 ubiquitination luciferase reporter, 2 h; 0 = plate control, 100 = twice control, blank-subtracted. signal enhancement, % at 5 µM. 0.11% of 210,000 active;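 active means signal enhancement of 30% or more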;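 further: luminescence tracks abundance of the self-degrading MDM2-luciferase fusion protein; higher signal means inhibition of MDM2 E3 ligase activity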
# Target sequence (Q00987 whole entry, looked up, the tested form may be a part): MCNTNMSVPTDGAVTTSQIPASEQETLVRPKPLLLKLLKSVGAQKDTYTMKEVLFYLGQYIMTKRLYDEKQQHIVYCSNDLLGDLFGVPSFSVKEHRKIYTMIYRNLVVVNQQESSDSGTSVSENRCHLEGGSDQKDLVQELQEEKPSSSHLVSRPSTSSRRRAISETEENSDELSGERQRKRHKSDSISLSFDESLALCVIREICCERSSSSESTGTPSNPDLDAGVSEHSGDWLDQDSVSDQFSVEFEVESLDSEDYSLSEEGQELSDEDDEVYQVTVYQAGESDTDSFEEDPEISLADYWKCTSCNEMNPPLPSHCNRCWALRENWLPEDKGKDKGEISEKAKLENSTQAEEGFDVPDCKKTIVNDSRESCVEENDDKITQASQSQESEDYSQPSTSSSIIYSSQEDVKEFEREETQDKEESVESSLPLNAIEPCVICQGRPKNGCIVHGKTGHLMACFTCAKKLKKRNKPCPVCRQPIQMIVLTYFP
#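 Timing – 2 h compound exposure at 37 °C · Assay system – mammalian cells stably expressing self-ubiquitinating, self-degrading MDM2 E3–luciferase fusion · Amount – 2000 cells seeded into each well · Measure – % luminescence enhancement versus blank-corrected plate control mean · Measured by – SteadyLite luminescence, 15 min reagent step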
# Hits are given with their value; - = inactive; . = no result given.
SMILES,S1P3 antag,Lmaj promast,S1P4 antag,S1P4 ag,Mdm2 ligase inh
O=C(Cc1csc(-c2ccccc2)n1)NCc1cccs1,-,-,-,-,-
O=S(=O)(c1cccc(-c2nnc(SCc3nc4ccccc4s3)o2)c1)N1CCOCC1,-,-,-,-,-
Cc1nn(C)c(C)c1S(=O)(=O)N1CCC(C(=O)NCCC2=CCCCC2)CC1,-,-,-,-,-
CC1CN(CCOCCSc2ccccc2)CC(C)O1 (stereo not given),-,-,-,-,-
COC(=O)C1=C(C)C(c2ccc(OC)cc2OC)NC(=O)N1 (stereo not given),-,-,-,-,-
Cc1cc(-c2nnc(CCC(=O)N(CC3CCC3)CC3CCCO3)o2)no1 (stereo not given),-,-,-,-,-
NS(=O)(=O)c1cccc(NC(=O)CSc2nnc(-c3ccccc3F)n2C2CC2)c1,-,.,-,-,-
COc1ccc(OC)c(CN2CCN(Cc3cccc4ccccc34)CC2)c1,-,65,-,-,-
CC1CC(C)CN(C(=O)c2ccc3c(c2NCCO)C(=O)c2ccccc2C3=O)C1 (stereo not given),.,99,-,-,-
COc1ccccc1N1CCN(C2CCN(C(=O)c3cccs3)CC2)CC1,.,-,-,-,-
CC1CN(CCCCN2C(=O)c3ccccc3C2=O)CC(C)O1 (stereo not given),-,-,-,-,-
COc1ccc(C(=O)/C=C/c2ccccc2)c(O)c1,-,75,-,-,-
O=C(NC(=S)Nc1ccc(NC(=O)c2cccs2)cc1)c1cc2ccccc2o1,-,85,-,-,-
COCCn1nnnc1C(c1cccs1)N1CCN(c2nc3ccccc3s2)CC1 (stereo not given),-,95,-,-,-
Cc1ccc(-c2c[n+](Cc3ccc(Cl)cc3)c3n2CCC3)cc1,-,.,-,-,-
CCN(CC)P(=O)(Nc1ccc(C)cc1Br)c1ccc(N(C)C)cc1NC(=O)c1ccco1 (stereo not given),-,64.9,-,-,-
CC1CCCC(N2C(=O)NC(NC(=O)c3ccco3)(C(F)(F)F)C2=O)C1C (stereo not given),-,56.0,-,-,-
COC(=O)[C@@H]1C[C@@]2(O)[C@H](O)[C@H](O)[C@H](O)C[C@H]2N1C/C=C/c1ccccc1,.,.,.,.,-
CCOC(=O)C1(CCOc2ccccc2)CCN(Cc2cccc3c2OCO3)CC1,-,91,-,-,-
C/C(N)=C(/C#N)C(=O)CSc1nc2ccccc2n1CC(C)C,-,-,-,-,-
CCN(CC)C(=O)CSc1nnc(-c2ccc(S(=O)(=O)N3CCCC3)cc2)o1,.,98.9,-,-,.
CCOC(=O)CSc1ccc(-c2nc3cc(C)c(C)cc3[nH]2)cn1,.,56.6,-,-,-
Cc1cccc(OCC(=O)NCC(=O)N/N=C/c2cc(Br)ccc2OCc2ccccc2)c1,-,92.0,-,-,-
COc1ccc(C2CC(c3cccc(C)c3)n3nc(N)nc3N2)cc1 (stereo not given),-,86,-,-,-
O=C1C(NS(=O)(=O)c2cccs2)=C(N2CCN(c3cccc(C(F)(F)F)c3)CC2)C(=O)c2ccccc21,.,62,-,-,-
SMILES,S1P3 antag,Lmaj promast,S1P4 antag,S1P4 ag,Mdm2 ligase inh
CC(C)C(=O)NC(=S)Nc1ccc(S(=O)(=O)N2CCN(C)CC2)cc1,-,87,-,-,-
COc1ccc(OCC(O)CNC(=O)/C=C/c2cccc([N+](=O)[O-])c2)cc1 (stereo not given),-,-,-,-,-
CSc1nnc(SCC#N)s1,-,.,-,-,-
Cc1ccc(S(=O)(=O)Nc2ccccc2CNc2ccccn2)cc1,-,59,-,-,-
Cc1ccc(Oc2ncc(CN3CC(C)OC(C)C3)s2)cc1 (stereo not given),.,52.2,-,-,-
COC(=O)c1nn(-c2nc(-c3cccc(OC)c3)cc(C(F)(F)F)n2)cc1[N+](=O)[O-],-,90,-,-,-
CC(=C1C(=O)c2ccccc2C1=O)N1CCc2ccccc2C1,-,92.4,-,-,-
O=C(O)c1cccc(S(=O)(=O)Nc2ccc(S(=O)(=O)N3CCOCC3)cc2)c1,-,-,-,-,-
N#C/C(=C\C1CC2C=CC1C2)c1nc2ccccc2[nH]1 (stereo not given),.,56,-,-,-
COc1cc2nc(N(C)C)nc(N)c2cc1OC,-,99.9,-,-,-
O=C(CSc1ncc(-c2ccc(F)cc2)n1Cc1ccco1)Nc1ccc2c(c1)OCO2,-,59.8,-,-,-
CC1CCCN(CCC(=O)Nc2ccc3c(c2)CCC3)C1 (stereo not given),.,61,-,-,.
CCOC(=O)C1(Cc2cccc(Cl)c2)CCCN(C(=O)CCOC)C1 (stereo not given),-,-,-,-,-
CN(C)CCNC(=O)/C=C/c1cn(-c2ccccc2)nc1-c1cc2ccccc2oc1=O,-,-,-,-,-
O=c1c2ccccc2nc(N/N=C/c2c(O)ccc3ccccc23)n1O,.,100,-,-,-
Clc1ccc(CNCc2cccs2)c(Cl)c1,-,-,-,-,-
COc1ccccc1N1CCN(C(c2cc3ccc(C)cc3[nH]c2=O)c2nnnn2C2CCCC2)CC1 (stereo not given),-,61.9,-,-,-
Cc1cccc(N2C(=O)/C(=C\c3ccc(OC(F)F)cc3)c3ccccc3C2=O)c1,-,-,-,-,-
CC(C)Oc1ccc(CNCC2(O)CCOC(C)(C)C2)cc1 (stereo not given),-,-,-,-,-
Cc1ccc(NC(=O)CN(c2ccc(Cl)cc2)S(=O)(=O)c2cc([N+](=O)[O-])ccc2Cl)cc1,-,59,-,-,-
CCOC(=O)C1CCN(Cc2cnc(Oc3ccc(N)cc3)s2)CC1,.,84.4,-,-,-
CC1(C)Oc2nc3ccccc3n2/C1=C\C#N,.,-,-,-,-
CCOC(=O)N1CCC(N2C(=O)c3ccccc3C2Nc2cc(Cl)c(OC)cc2OC)CC1 (stereo not given),-,97,-,-,-
Cc1ccc(/C=C2\C(=O)Nc3ccccc32)o1,-,99,-,-,-
COc1cc(NC(=S)NCc2cccnc2)cc(OC)c1,-,95.8,-,-,-
SMILES,S1P3 antag,Lmaj promast,S1P4 antag,S1P4 ag,Mdm2 ligase inh
Cc1cc(C)nc(SCCn2c(N(C)Cc3ccccc3)nc3c2c(=O)n(C)c(=O)n3C)n1,.,77.6,-,-,-
Cc1ccc(CC2(O)CC(C)N(C)CC2C)c(C)c1 (stereo not given),-,69.4,-,-,-
O=C(c1cccc(S(=O)(=O)N2CCOCC2)c1)N1CCN(Cc2ccc3c(c2)OCO3)CC1,-,-,-,-,-
CCN(CC)S(=O)(=O)c1cc(NC(=O)C(C)N(C)CC(=O)Nc2c(C)cccc2C)ccc1C (stereo not given),-,68,-,-,-
CCCCCCCCCCCCCCCC(O)C(N)CO (stereo not given),-,100.5,-,-,.
COC(=O)c1ccccc1OCCCCN1CC(C)OC(C)C1 (stereo not given),-,88,-,-,-
COc1ccccc1NC(=O)Nc1ccc2c(c1)nc(C)n2C,-,-,-,-,-
O=c1ccn(CCCBr)c(=O)[nH]1,-,.,-,-,-
CCOC(=O)C1=C(C(F)(F)F)Nc2ncnn2C1c1cc(OC)ccc1OC (stereo not given),-,-,-,-,-
COc1ccc(S(=O)(=O)Nc2cc(OC)c(NC(=O)c3ccco3)cc2OC)cc1,-,-,-,-,-
O=C1C2C(C(=O)N1/N=C/c1cccc([N+](=O)[O-])c1)C1C=CC2C12CC2 (stereo not given),-,-,-,-,-
